Measured values published in ChEMBL document CHEMBL2331346, “Isolation and characterization of unusual hydrazides from Streptomyces sp. impact of the cultivation support and extraction procedure” (J Nat Prod, 2013).
Activity calls are given as the source filed them. No cut-off for these calls is given here.

Tests used:
BL-21 = assay: (§1) Inhibition of His-tagged Escherichia coli DnaG primase expressed in Escherichia coli BL-21 cells assessed as inhibition of RNA synthesis complementary to ssDNA using rNTPs measured after 5 mins by microplate spectrofluorometer analysis
MDA-MB-231 = assay: Cytotoxicity against human MDA231 cells assessed as inhibition of cell proliferation after 72 hrs by […]; format: functional, cell-based
How it was run: (§2)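 Cells were grown in D-MEM with 10% fetal calf serum plus penicillin, streptomycin and fungizone, then plated in 96-well plates. After 24 h growth they were treated from 100 μM to 10 nM, with compounds in DMSO (final DMSO 1% to 3%). MTS reagent was added at 72 h and absorbance read at 490 nm versus untreated cells. IC50 came from separate duplicate experiments.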

KB = assay: Cytotoxicity against human KB cells assessed as inhibition of cell proliferation after 72 hrs by […] assay; format: functional, cell-based; how it was run: as §2
MCF7 = assay: Cytotoxicity against human MCF7 cells assessed as inhibition of cell proliferation after 72 hrs by […]; format: functional, cell-based; how it was run: as §2
HT-29 = assay: Cytotoxicity against human HT-29 cells assessed as inhibition of cell proliferation after 72 hrs by […]; format: functional, cell-based; how it was run: as §2
HCT-116 = assay: Cytotoxicity against human HCT116 cells assessed as inhibition of cell proliferation after 72 hrs by […]; format: functional, cell-based; settings: for IC50: HCT-116, 72 h; how it was run: as §2
Escherichia coli = assay: Antibacterial activity against Escherichia coli ATCC 25922 by disk inhibition zone method; format: functional, organism-based
How it was run: (§3)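 Disk inhibition zone method against the three strains. Reference antibiotics were gentamicin at 10 μg and chloramphenicol at 30 μg. Inhibition zones were compared with these disks.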

Micrococcus luteus = assay: Antibacterial activity against Micrococcus luteus ATCC 10240 by disk inhibition zone method; format: functional, organism-based; how it was run: as §3
Bacillus subtilis = assay: Antibacterial activity against Bacillus subtilis ATCC 6633 by disk inhibition zone method; format: functional, organism-based; how it was run: as §3
[1] = as §1

| SMILES | inhibition (BL-21) | inhibition (MDA-MB-231) | inhibition (KB) | inhibition (MCF7) | inhibition (HT-29) | inhibition (HCT-116) | Activity (Escherichia coli) | Activity (Micrococcus luteus) | Activity (Bacillus subtilis) | IC50 (KB) | IC50 (HCT-116) | IC50 [1] |
| --- | --- | --- | --- | --- | --- | --- | --- | --- | --- | --- | --- | --- |
| CCCC[C@H]1ON(C(=O)CCC2=CCOC2=O)N=C(C)O[C@H]1O (mixture of isomers) | inactive | inactive | inactive | inactive | inactive | inactive | inactive | inactive | inactive | – | – | – |
| CC(=O)O[C@@]12CO[C@@H]1C[C@H](O)[C@@]1(C)C(=O)[C@H](O)C3=C(C)[C@@H](OC(=O)[C@H](O)[C@@H](NC(=O)OC(C)(C)C)c4ccccc4)C[C@@](O)([C@@H](OC(=O)c4ccccc4)[C@H]21)C3(C)C [DOCETAXEL] | – | – | – | – | – | – | – | – | – | 0.25 nM | 50 nM | – |
| CCCC/C=C/N(NC(C)=O)C(=O)CO | inactive | inactive | inactive | inactive | inactive | inactive | inactive | inactive | inactive | – | – | – |
| CCCC/C=C\N(NC(C)=O)C(=O)C(CO)/N=[N+](\[O-])CCCCCC (configuration not stated) [GERALCIN C] | Dose-dependent effect | – | – | – | – | – | inactive | inactive | inactive | 800 nM | 800 nM | 700000 nM |
